Screening results deposited in PubChem BioAssay by several laboratories.
Rows were chosen to be rich in hits. Some 5.3% of all compounds tested hit in one or more screens of this group.
PLK1 PBD inh: blocks phosphopeptide binding to human Plk1 polo box domain; Plk1 PBD phosphopeptide binding, fluorescence polarization; inhibition, %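 (tested at about 20 µM)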; 97,000 compounds, 0.13% hits; AID 693; in the data active = inhibition above about 34%, passing the limit was not always enough
Cav3 T inh: inhibitors of human Cav3.2 T-type calcium channel. O95180. Cav3.2-expressing cells, Fluo-4 calcium fluorescence FDSS; hits give low values. B-score at 10 µM. 100,000 compounds, 4% hits. AID 449739;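 active = single-dose well whose peak fluorescence ratio is a statistical outlier from its plate by either plate-standardised score or position-corrected B-score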
HIV Rev-RRE inh: disrupts HIV-1 Rev binding to RRE RNA; P05866; Rev peptide-RRE RNA binding, FRET; inhibition, % at 8 µM; 97,000 compounds, 0.79% hits; AID 704;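 active = inhibition above the screen-wide mean plus 3 SD, cut at about 35% in these data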
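assay system = Cy5-tagged RRE RNA duplex with fluorescein-tagged Rev peptide | incubation = 5 + 15 min at 25 °C | also added = labelled Rev peptide | measure = % inhibition of FRET ratio versus controls | benchmarks = DMSO wells as 0% and neomycin B wells as 100% inhibition | measured by = FRET fluorescence readout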
EphB4 ephrin blk: antagonists of human EphB4-ephrin-B2 interaction | EphB4 LBD / TNYL-RAW-Alexa532 peptide, fluorescence polarization | AID 720 | inhibition, % at 7 µM | 97,000 compounds, 0.15% hits | P54760;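 active = inhibition above the screen-wide mean inhibition plus 3 SD, cut at about 15% in these data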
FAK blocker: blocks human focal adhesion kinase activity. Q05397. biochemical FAK kinase activity assay. inhibition, %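 (tested at 7 µM)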. 97,000 compounds, 0.84% hits. AID 727; in the data active = inhibition above about 19%
Target sequence (Q05397 whole entry, looked up): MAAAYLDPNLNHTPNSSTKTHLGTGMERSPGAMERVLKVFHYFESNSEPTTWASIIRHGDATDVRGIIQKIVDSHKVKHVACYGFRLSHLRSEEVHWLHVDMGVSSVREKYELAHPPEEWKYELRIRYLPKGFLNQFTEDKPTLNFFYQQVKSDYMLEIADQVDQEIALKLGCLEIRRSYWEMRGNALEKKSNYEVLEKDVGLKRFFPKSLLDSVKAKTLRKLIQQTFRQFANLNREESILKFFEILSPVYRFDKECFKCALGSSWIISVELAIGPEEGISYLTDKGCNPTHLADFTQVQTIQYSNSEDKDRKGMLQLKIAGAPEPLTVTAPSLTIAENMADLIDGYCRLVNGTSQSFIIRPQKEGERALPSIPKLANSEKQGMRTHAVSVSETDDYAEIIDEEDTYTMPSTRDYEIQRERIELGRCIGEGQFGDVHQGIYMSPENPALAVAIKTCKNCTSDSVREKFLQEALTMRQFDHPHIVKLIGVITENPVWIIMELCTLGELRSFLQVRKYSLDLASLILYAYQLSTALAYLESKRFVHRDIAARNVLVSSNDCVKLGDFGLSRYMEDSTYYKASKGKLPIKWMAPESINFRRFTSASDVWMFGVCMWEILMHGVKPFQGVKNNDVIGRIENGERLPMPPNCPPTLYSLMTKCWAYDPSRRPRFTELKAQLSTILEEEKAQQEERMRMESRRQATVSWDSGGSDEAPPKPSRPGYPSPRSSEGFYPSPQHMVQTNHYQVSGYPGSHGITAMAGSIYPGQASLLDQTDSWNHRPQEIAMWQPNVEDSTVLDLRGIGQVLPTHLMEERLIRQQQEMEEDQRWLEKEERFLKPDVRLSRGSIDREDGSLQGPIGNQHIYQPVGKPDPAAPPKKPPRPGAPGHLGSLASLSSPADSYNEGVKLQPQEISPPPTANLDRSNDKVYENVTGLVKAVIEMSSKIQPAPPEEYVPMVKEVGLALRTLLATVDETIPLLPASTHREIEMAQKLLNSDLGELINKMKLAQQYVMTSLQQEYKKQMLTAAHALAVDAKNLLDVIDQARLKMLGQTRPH
PLK1 kinase inh: PLK1 (human) kinase inhibition | 97,000 compounds, 0.53% hits | recombinant PLK1 kinase, TR-FRET peptide phosphorylation | P53350 | inhibition, % at 10 µM;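 active = inhibition of 50% or more in the single-concentration screen; inactive = inhibition below 50%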
Large screens that a line does not name were inactive; [ ] = another dose, or the depositor's remark.

CCCCOC(=O)Cn1c(=O)n(CC(=O)OCCCC)c2ccccc21	Cav3 T inh -6.37
Cc1oc2ccc(O)c(CN3CCOCC3)c2c1C(=O)c1ccc(Cl)cc1	Cav3 T inh -4.4
CSCC[C@H](NC(=O)OC(C)(C)C)c1nnc(SCC=C(C)C)o1	none
O=C(NCc1ccc2c(c1)OCO2)c1cc(-c2ccccc2)on1	Cav3 T inh -4.6
C=CCn1c(CNc2ccc(C)cc2)nnc1SCC(=O)N/N=C/c1ccc(O)cc1	none
CC(C)CCNC(=O)C1CCCN1C(=O)NC1CCCCC1 (centres undefined)	none
O=S(=O)(c1cccc(S(=O)(=O)N2CCC(Cc3ccccc3)CC2)c1)N1CCOCC1	Cav3 T inh -5.9
O=C(O)c1cnc(-c2ccccc2)nc1Sc1ccc(Cl)cc1	none
CC1CCN(S(=O)(=O)c2cccc(C(=O)Nc3ccccn3)c2)CC1	none
COc1ccccc1NC(=O)c1ccc(-c2ccc(Br)cc2)o1	none
Cc1cccc(Nc2nc(N)nc(CN3CCN(c4ccccc4)CC3)n2)c1	Cav3 T inh -3.7
Cc1ccccc1Cn1cc(NC(=O)CSc2nc3c(c(C(F)(F)F)n2)CCc2ccccc2-3)cn1	none
CC1CN(S(=O)(=O)c2ccccc2)CC(C)O1 (centres undefined)	none
CN(c1ccc(Cl)cc1)c1cc(=O)n(C)c2ccccc12	EphB4 ephrin blk 120[fluorescence artefact?]
C/C=C\C=C\C(=O)Nc1cccc(C2=NOC3(C2)C[C@@H](C(N)=O)N(C(=O)C(c2ccccc2)c2ccccc2)C3)c1 (some centres undefined)	none (no result: PLK1 PBD inh, HIV Rev-RRE inh, EphB4 ephrin blk, FAK blocker, PLK1 kinase inh)
O=c1cc(N2CCOCC2)[nH]c(=O)n1Cc1ccc(F)cc1	PLK1 kinase inh 68.6
CCn1c2ccccc2c2cc(N)ccc21	HIV Rev-RRE inh 57.1
CCOc1ccc(C2=NNC(c3cccs3)=Nc3ccc(OCC)cc32)cc1	none (no result: Cav3 T inh)
O=C(NCc1ccccc1)N1CCN(c2ccc(F)cc2)CC1	Cav3 T inh -4.3
C1=C(CCNCC2CCCCC2)CCCC1	none (no result: Cav3 T inh)
COc1ccccc1CN(Cc1cc2cc(C)ccc2[nH]c1=O)Cc1nnnn1Cc1ccco1	Cav3 T inh -4.4
CS(=O)(=O)N(CCc1ccccc1)CC(=O)Nc1ccc(OCc2ccccc2)cc1	Cav3 T inh -4.2
O=C(Nc1nnc(-c2ccc(Cl)s2)o1)C1CCCCC1	none
O=C(CCCn1c(=S)[nH]c2cc3c(cc2c1=O)OCO3)N1CCN(c2ccccc2)CC1	none
CNc1ccc(C(O)(C(F)(F)F)C(F)(F)F)cc1C(O)(C(F)(F)F)C(F)(F)F	Cav3 T inh -7.08
CCOc1ccc(N2C(=O)C(Cl)=C(Nc3ccccc3O)C2=O)cc1	HIV Rev-RRE inh 36.9
CCCCc1nc2n[nH]c(N)c2c2c1CCCC2	PLK1 kinase inh 58
CC(C)(C)c1nc(SCC(=O)Nc2nc3c(s2)CCCC3)c2ccccc2n1	none
CC1=C(C)CS(=O)N(S(=O)(=O)c2ccccc2)C1 (centres undefined)	Cav3 T inh -7.88
Fc1ccc(-c2nc3ccncc3[nH]2)cc1	PLK1 kinase inh 64.6
Cc1ccc(C)c(N2CCN(C(=O)c3ccc(Cn4c(=O)[nH]c5ccccc5c4=O)cc3)CC2)c1	Cav3 T inh -5.93
COC(=O)C1=C(C(=O)OC)[C@@H]2N(C)c3ccccc3[C@@]23C[C@@H](C(=O)OC)N(C(=O)c2ccc(Br)cc2)C3=N1	none (no result: PLK1 PBD inh, HIV Rev-RRE inh, EphB4 ephrin blk, FAK blocker, PLK1 kinase inh)
COc1cc(OC)c2c(O)c3c(c(-c4c5c(c(O)c6c(OC)cc(OC)cc46)CO[C@@H](C)[C@H]5O)c2c1)[C@H](O)[C@H](C)OC3	none (no result: PLK1 PBD inh, HIV Rev-RRE inh, EphB4 ephrin blk, FAK blocker, PLK1 kinase inh)
CC(NC(=O)c1ccco1)C1COc2ccccc2O1 (centres undefined)	none
COc1ccc(S(=O)(=O)NCc2ccco2)c2ccccc12	Cav3 T inh -4.22 (no result: PLK1 PBD inh, HIV Rev-RRE inh, EphB4 ephrin blk, FAK blocker, PLK1 kinase inh)
CCc1nnc(NC(=O)CSc2nc3cccnc3n2Cc2ccccc2)s1	none
Cc1ccc2cc(CN(Cc3ccco3)C(=O)NC3CCCCC3)c(=O)[nH]c2c1C	Cav3 T inh -4.36
Cc1ccc2[nH]c3c(c2c1)CN(C(=O)CN1CCN(Cc2ccc4c(c2)OCO4)CC1)CC3	none
CCOC(=O)C(C(=O)OCC)c1cc(Br)c2noc3c2c1C(=O)c1ccccc1-3	Cav3 T inh -5.5, HIV Rev-RRE inh 58
O=C(Nc1ccc(S(=O)(=O)N2CCCCCC2)cc1)c1ccc(Br)o1	Cav3 T inh -3.15
O=C(N/N=C/c1ccc(OC2CSC2)cc1)c1ccccc1	none
COc1ccc(NS(=O)(=O)c2c(C)cc(C)cc2C)cc1	Cav3 T inh -6.1
CC[C@@H](C)C(N)c1cn([C@@H](CCC(=O)O)C(=O)N2CCNCC2)nn1 (some centres undefined)	none (no result: PLK1 PBD inh, HIV Rev-RRE inh, EphB4 ephrin blk, FAK blocker, PLK1 kinase inh)
CCc1ccc(OCc2ccc(C(=O)NCc3ccccn3)o2)cc1	Cav3 T inh -3.88 (no result: PLK1 PBD inh, HIV Rev-RRE inh, EphB4 ephrin blk, FAK blocker, PLK1 kinase inh)
Cc1ccc(C2=Nc3ccccc3NC(C)(c3ccc(C)o3)C2)o1 (centres undefined)	Cav3 T inh -5.26
CCc1nnc(NC(=O)CSc2nc3c(cc2C#N)CCC3)s1	none
COc1cccc(NC(=O)Cn2nnc(C(=O)Nc3ccccc3)c2N)c1	none
c1ccc(Cc2nnc(-c3ccccc3)o2)cc1	Cav3 T inh -5.45
Cc1ccc(SCCC(=O)Nc2cccc(N(C)S(C)(=O)=O)c2)cc1	none
COc1ccc(C(=O)NCCSCc2ccc(C)cc2)cc1	Cav3 T inh -5.57
O=C(c1ccc(C#CC2(O)CCCCC2)cc1)N1CCN(C(c2ccccc2)c2ccccc2)CC1	Cav3 T inh -5.1
CCN1C(=O)N[C@@H](c2ccco2)C(C(=O)OC)=C1C	none (no result: PLK1 PBD inh, HIV Rev-RRE inh, EphB4 ephrin blk, FAK blocker, PLK1 kinase inh)
C=CCOC(=O)/C(=C\c1cccc2ccccc12)NC(=O)c1ccccc1	Cav3 T inh -5.18
Cc1ccc(NC(=O)CN(c2cc(C)cc(C)c2)S(=O)(=O)c2c(C)noc2C)nc1	Cav3 T inh -4.5
CC(Cc1ccccc1)C(=O)N(C)Cc1cccnc1 (centres undefined)	none (no result: PLK1 PBD inh, HIV Rev-RRE inh, EphB4 ephrin blk, FAK blocker, PLK1 kinase inh)
CCCC(=O)Nc1nnc(-c2ccc(Cl)s2)o1	PLK1 kinase inh 63.8 (no result: Cav3 T inh)
COC(=O)C1C(=O)C2=C(CC1C)NC(C)=C(C(=O)OCc1ccc(OC)cc1)C2c1ccc(C)o1 (centres undefined)	none
Cc1cc(C)cc(NC(=O)OCCN2CCN(Cc3ccccc3)CCC2=O)c1	none (no result: PLK1 PBD inh, HIV Rev-RRE inh, EphB4 ephrin blk, FAK blocker, PLK1 kinase inh)
COc1ccc2nc(NC(=O)c3cc(C)oc3C)sc2c1	none
Cc1cc(C)cc(N(CC(=O)N2CCn3c2nc2ccccc23)S(=O)(=O)c2c(C)noc2C)c1	Cav3 T inh -5.63
Cc1cc(C2C(C#N)=C(N)Oc3n[nH]c(C)c32)c(C)s1 (centres undefined)	none
NS(=O)(=O)c1cccnc1Nc1c(Cl)cccc1Cl	none
